Results of several laboratories.
Lines come from different studies, so protocols differ. Values after ≈ are worked out from the molar mass of the structure shown.

With CCN(CC)CCCC(C)Nc1ccnc2cc(Cl)ccc12 (stereo not shown) the IC50 was 19.5 nM (Plasmodium knowlesi; parasite growth, SYBR Green).
With O=c1c2ccccc2[se]n1-c1ccccc1 the IC50 was 1570 nM (Influenza A virus; viral replication; Vero, H1N1; 48 h).
For N.N.[Cl][Pt][Cl], the inhibition was 100% (SU-DHL-8; cell growth or viability, ATP luminescence; 10 µM, 72 h).
CC1=CC(=O)c2c(O)cccc2C1=O gave an IC50 of 10800 nM (HuCC-A1; cell growth or viability, MTT).
With NC(=O)c1ncn([C@@H]2O[C@H](CO)[C@@H](O)[C@H]2O)n1 the IC50 was 3440 nM (Influenza A virus; viral replication, inhibitor, ELISA; MDCK, H1N1; 24 h).
The MFC of CC[C@H](C)C[C@H](C)CCCCCCCCC(=O)N[C@H]1C[C@@H](O)[C@@H](NCCN)NC(=O)[C@@H]2[C@@H](O)CCN2C(=O)[C@H]([C@H](O)CCN)NC(=O)[C@H]([C@H](O)[C@@H](O)c2ccc(O)cc2)NC(=O)[C@@H]2C[C@@H](O)CN2C(=O)[C@H]([C@@H](C)O)NC1=O is reported as 4 µg/mL (≈ 3.66 µM) (Pichia kudriavzevii; microbial killing, broth dilution; ATCC14243; 48 h).
CC(C)C(=O)OC[C@H]1O[C@@H](n2ccc(NO)nc2=O)[C@H](O)[C@@H]1O has an IC50 of 28300 nM (Influenza A virus; viral replication, inhibitor, ELISA; MDCK, H1N1; 24 h).
With CN[C@H](CC(C)C)C(=O)N[C@H]1C(=O)N[C@@H](CC(N)=O)C(=O)N[C@H]2C(=O)N[C@H]3C(=O)N[C@H](C(=O)N[C@H](C(=O)O)c4cc(O)cc(O)c4-c4cc3ccc4O)[C@H](O)c3ccc(c(Cl)c3)Oc3cc2cc(c3O[C@@H]2O[C@H](CO)[C@@H](O)[C@H](O)[C@H]2O[C@H]2C[C@](C)(N)[C@H](O)[C@H](C)O2)Oc2ccc(cc2Cl)[C@H]1O the MIC was > 64 µg/mL (Enterococcus; microbial growth, broth dilution; VRE).
The EC50 of NC(=O)c1nc(F)c[nH]c1=O is reported as 1320 nM (Influenza A virus; viral replication, inhibitor; H1N1 PR/8).
With Sc1ncnc2nc[nH]c12 the IC50 was 11400 nM (Influenza A virus; viral replication, inhibitor, ELISA; MDCK, H1N1; 24 h).
For COC(=O)OCOc1c2n(ccc1=O)N([C@@H]1c3ccccc3SCc3c1ccc(F)c3F)[C@@H]1COCCN1C2=O, the EC50 was 0.946 nM (Influenza A virus; viral replication, inhibitor; MDCK, H1N1 WSN).
O=c1[nH]cc(F)c(=O)[nH]1 has an IC50 of 50400 nM (Influenza A virus; viral replication, inhibitor, ELISA; MDCK, H1N1; 24 h).
For N=C(CC(O)c1cc2c(F)cc(F)cc2c2cc(C(F)(F)F)ccc12)Nc1cccc(F)c1 (stereo not shown), the IC50 was 6.4 nM (Plasmodium knowlesi; parasite growth, SYBR Green).
